The results in this text go back to ChEMBL document CHEMBL1130328, “Synthesis and pharmacological activity of deltorphin and dermorphin-related glycopeptides” (J Med Chem, 1997).

A value given as a limit tells only on which side of the number the result lay.

One test addresses Mu-type opioid receptor (Rattus norvegicus, UniProt P33535). Description: Opioid receptor mu 1 binding affinity by displacement of radioligand [3H][DAla,MePhe,Gly-ol]enkephalin (DAGO) from rat brain membrane synaptosomes. Type of test: subcellular. The method, boiled down: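 Rat brain (male Sprague–Dawley) P2 synaptosomes, preincubated to remove endogenous opioids and washed. Incubated 120 min at 22 °C, 1.6 mg protein, in duplicate, with 0.62 nM [3H]DPDPE (δ) or 0.68 nM [3H]DAGO (μ). Nonspecific binding with 1–2 μM unlabelled ligand. Filtration, scintillation counting. Five to seven concentrations. Ki from IC50 by Cheng–Prusoff, mean ± SE, n = 3–9.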

The next test is filed under the species Oryctolagus cuniculus. Description: Bioactivity in vitro in rabbit jejunum (RJ) isolated organ preparation. Type of test: functional. Summed up: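 Rabbit jejunum on isotonic transducer under 1 g load, equilibrated 45 min while recording spontaneous activity without washing. Dose–response curves run against a reference agonist. At least four jejunum preparations, each from a different rabbit. Means of six experiments.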

The target in test [1] is Delta-type opioid receptor (Rattus norvegicus, UniProt P33533). Description: Opioid receptor delta 1 binding affinity by displacement of radioligand [3H][D-Pen]-enkephalin (DPDPE) from rat brain membrane synaptosomes. The test is classed as subcellular.
Delta-type opioid receptor, sequence (P33533 whole entry): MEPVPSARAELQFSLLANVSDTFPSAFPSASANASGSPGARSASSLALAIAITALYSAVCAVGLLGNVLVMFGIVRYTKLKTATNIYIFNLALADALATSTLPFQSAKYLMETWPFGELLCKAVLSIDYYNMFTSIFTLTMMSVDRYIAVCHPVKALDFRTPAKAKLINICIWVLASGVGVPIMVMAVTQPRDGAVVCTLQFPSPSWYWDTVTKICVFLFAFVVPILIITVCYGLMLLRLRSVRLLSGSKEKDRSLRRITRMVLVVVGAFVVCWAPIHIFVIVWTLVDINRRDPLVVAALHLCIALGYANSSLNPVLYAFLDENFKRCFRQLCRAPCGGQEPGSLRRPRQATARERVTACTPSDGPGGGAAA
The species named for a further test is Cavia porcellus. Description: Bioactivity in vitro in guinea pig ileum (GPI) isolated organ preparation. The test is classed as functional. The method, boiled down:
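Guinea pig ileum segment (2–3 cm) in 20 mL bath with 70 μM hexamethonium and 0.125 μM mepyramine, 95% O2/5% CO2, 36 °C. Transmural stimulation 0.5 ms pulses at 0.1 Hz, 1.5× maximal-twitch voltage. 1 g load, 45 min equilibration, isotonic recording. Dose–response curves run against a reference agonist. Means of six experiments.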

Mu-type opioid receptor, sequence (P33535 whole entry): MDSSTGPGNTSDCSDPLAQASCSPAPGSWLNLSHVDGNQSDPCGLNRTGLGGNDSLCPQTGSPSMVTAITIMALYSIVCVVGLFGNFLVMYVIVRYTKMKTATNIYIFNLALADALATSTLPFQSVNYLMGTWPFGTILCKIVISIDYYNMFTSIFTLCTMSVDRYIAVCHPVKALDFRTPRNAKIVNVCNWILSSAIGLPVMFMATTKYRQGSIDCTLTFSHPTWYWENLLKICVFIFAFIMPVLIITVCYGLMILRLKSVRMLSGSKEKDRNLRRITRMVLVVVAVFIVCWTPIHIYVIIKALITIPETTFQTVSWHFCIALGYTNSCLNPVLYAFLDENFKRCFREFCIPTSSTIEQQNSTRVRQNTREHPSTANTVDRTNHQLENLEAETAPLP

As to `CC(=O)OC[C@@H]1O[C@H](O[C@@H](C)[C@H](NC(=O)[C@@H](NC(=O)[C@@H](NC(=O)[C@H](CC(=O)O)NC(=O)[C@H](Cc2ccccc2)NC(=O)[C@@H](C)NC(=O)[C@@H](N)Cc2ccc(O)cc2)C(C)C)C(C)C)C(=O)NCC(N)=O)[C@@H](OC(C)=O)[C@H](OC(C)=O)[C@H]1OC(C)=O`, the Ki was 635 nM at Mu-type opioid receptor and 1.3 nM in test [1]. Besides, in the test listed under Oryctolagus cuniculus, the IC50 is 890 nM.

`CC(C)[C@H](NC(=O)[C@H](CC(=O)O)NC(=O)[C@H](Cc1ccccc1)NC(=O)[C@@H](C)NC(=O)[C@@H](N)Cc1ccc(O)cc1)C(=O)N[C@H](C(=O)N[C@H](C(=O)NCC(N)=O)[C@@H](C)O[C@H]1O[C@H](CO)[C@@H](O)[C@H](O)[C@H]1O)C(C)C`: the Ki was 579 nM at Mu-type opioid receptor and 1.55 nM in test [1]. Moreover, the IC50 in the test filed under Oryctolagus cuniculus amounted to 995 nM.

Regarding `C[C@@H](NC(=O)[C@@H](N)Cc1ccc(O)cc1)C(=O)N[C@@H](Cc1ccccc1)C(=O)N[C@H](C(=O)N[C@@H](Cc1ccc(O)cc1)C(=O)N1CCC[C@H]1C(=O)N[C@@H](CO)C(N)=O)[C@@H](C)O[C@H]1O[C@H](CO)[C@@H](O)[C@H](O)[C@H]1O`, the Ki was 1700 nM on Mu-type opioid receptor and 1760 nM in test [1]. The compound further showed an IC50 in the test listed under Cavia porcellus of 3400 nM.

Consider `CC(=O)OC[C@H]1O[C@H](O[C@H](C)[C@H](NC(=O)[C@H](Cc2ccccc2)NC(=O)[C@@H](C)NC(=O)[C@@H](N)Cc2ccc(O)cc2)C(=O)N[C@@H](Cc2ccc(O)cc2)C(=O)N2CCC[C@H]2C(=O)N[C@@H](CO)C(N)=O)[C@H](OC(C)=O)[C@H](OC(C)=O)[C@H]1OC(C)=O`, for which the Ki on Mu-type opioid receptor was found to be 4400 nM; in test [1], 22600 nM. This compound came in with an IC50 in the test filed under Cavia porcellus of more than 4000 nM.

`CC(=O)OC[C@@H]1O[C@H](O[C@H](C)[C@H](NC(=O)[C@@H]2CCCN2C(=O)[C@H](Cc2ccc(O)cc2)NC(=O)CNC(=O)[C@H](Cc2ccccc2)NC(=O)[C@@H](C)NC(=O)[C@@H](N)Cc2ccc(O)cc2)C(=O)NCC(N)=O)[C@@H](OC(C)=O)[C@H](OC(C)=O)[C@H]1OC(C)=O`: the Ki on Mu-type opioid receptor turned out to be 0.46 nM; in test [1], 86.8 nM. Moreover, the midpoint of inhibition in the test filed under Cavia porcellus, the IC50, lay at 22.1 nM.

Regarding `CC(=O)OC[C@H]1O[C@H](O[C@H](C)[C@H](NC(=O)[C@H](Cc2ccccc2)NC(=O)[C@@H](C)NC(=O)[C@@H](N)Cc2ccc(O)cc2)C(=O)N[C@H](C(=O)N[C@H](C(=O)NCC(N)=O)C(C)C)C(C)C)[C@H](OC(C)=O)[C@@H](OC(C)=O)[C@@H]1OC(C)=O`, the Ki amounted to 1520 nM at Mu-type opioid receptor and 2110 nM in test [1]. Further, in the test listed under Oryctolagus cuniculus, the IC50 is more than 4000 nM.

As to `CC(C)[C@H](NC(=O)[C@@H](NC(=O)[C@@H](NC(=O)[C@H](Cc1ccccc1)NC(=O)[C@@H](C)NC(=O)[C@@H](N)Cc1ccc(O)cc1)[C@@H](C)O[C@H]1O[C@H](CO)[C@@H](O)[C@@H](O)[C@H]1O)C(C)C)C(=O)NCC(N)=O`, the inhibition constant Ki on Mu-type opioid receptor was determined as 1990 nM; in test [1] it was 9500 nM. In the test filed under Oryctolagus cuniculus, the IC50 is more than 4000 nM.

For the compound `C[C@H](O[C@H]1O[C@@H](CO)[C@H](O)[C@@H](O)[C@@H]1O)[C@H](NC(=O)[C@@H]1CCCN1C(=O)[C@H](Cc1ccc(O)cc1)NC(=O)CNC(=O)[C@H](Cc1ccccc1)NC(=O)[C@@H](C)NC(=O)[C@@H](N)Cc1ccc(O)cc1)C(=O)NCC(N)=O`, the Ki came out at 0.29 nM at Mu-type opioid receptor and 67 nM in test [1]. In the test listed under Cavia porcellus, this compound showed an IC50 of 3.1 nM.

For the compound `CC(C)[C@H](NC(=O)[C@H](CC(=O)O)NC(=O)[C@H](Cc1ccccc1)NC(=O)[C@@H](C)NC(=O)[C@@H](N)Cc1ccc(O)cc1)C(=O)N[C@H](C(=O)NCC(N)=O)C(C)C` [DELTORPHIN C], the IC50 in the test filed under Oryctolagus cuniculus was 510 nM.

On to `C[C@@H](NC(=O)[C@@H](N)Cc1ccc(O)cc1)C(=O)N[C@@H](Cc1ccccc1)C(=O)NCC(=O)N[C@@H](Cc1ccc(O)cc1)C(=O)N1CCC[C@H]1C(=O)N[C@@H](CO)C(N)=O` [DERMORPHIN], for which the Ki on Mu-type opioid receptor came out at 0.28 nM. For the same compound, 2.1 nM corresponded to half-maximal inhibition in the test filed under Cavia porcellus (IC50).
